Publication PMC4358770 (Journal of medicinal chemistry, 2010)

Tests used:
turkey P2Y1 receptor = turkey P2Y1 receptor (Meleagris gallopavo, UniProt P49652); assay type: cell-based; conditions: B isomer vs A isomer
NTPDase1 = molecular target: T1, NTPDase1 (Homo sapiens, UniProt P49961); assay: NTPDase1 hydrolysis assay; assay type: in vitro ADME; conditions: 100 μM substrate; vs 100 μM ATP set at 100%
T1 sequence (P49961 1-510): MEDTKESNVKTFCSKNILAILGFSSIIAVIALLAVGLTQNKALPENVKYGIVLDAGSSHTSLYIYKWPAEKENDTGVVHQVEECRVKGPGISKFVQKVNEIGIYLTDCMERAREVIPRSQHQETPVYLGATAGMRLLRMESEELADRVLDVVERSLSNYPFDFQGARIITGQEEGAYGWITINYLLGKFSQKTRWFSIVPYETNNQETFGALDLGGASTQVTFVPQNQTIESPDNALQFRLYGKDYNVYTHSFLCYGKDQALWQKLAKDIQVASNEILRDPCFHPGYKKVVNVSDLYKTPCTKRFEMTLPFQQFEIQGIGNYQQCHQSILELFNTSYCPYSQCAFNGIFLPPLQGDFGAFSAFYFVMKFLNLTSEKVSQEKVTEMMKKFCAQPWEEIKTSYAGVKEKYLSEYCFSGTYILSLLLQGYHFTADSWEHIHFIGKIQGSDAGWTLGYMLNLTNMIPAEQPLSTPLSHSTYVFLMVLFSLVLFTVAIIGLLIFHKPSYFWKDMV

NTPDase2 = molecular target: T2, NTPDase2 (Homo sapiens, UniProt Q9Y5L3); assay: NTPDase2 hydrolysis assay; assay type: in vitro ADME; conditions: 100 μM substrate; vs 100 μM ATP set at 100%
T2 sequence (Q9Y5L3 1-495): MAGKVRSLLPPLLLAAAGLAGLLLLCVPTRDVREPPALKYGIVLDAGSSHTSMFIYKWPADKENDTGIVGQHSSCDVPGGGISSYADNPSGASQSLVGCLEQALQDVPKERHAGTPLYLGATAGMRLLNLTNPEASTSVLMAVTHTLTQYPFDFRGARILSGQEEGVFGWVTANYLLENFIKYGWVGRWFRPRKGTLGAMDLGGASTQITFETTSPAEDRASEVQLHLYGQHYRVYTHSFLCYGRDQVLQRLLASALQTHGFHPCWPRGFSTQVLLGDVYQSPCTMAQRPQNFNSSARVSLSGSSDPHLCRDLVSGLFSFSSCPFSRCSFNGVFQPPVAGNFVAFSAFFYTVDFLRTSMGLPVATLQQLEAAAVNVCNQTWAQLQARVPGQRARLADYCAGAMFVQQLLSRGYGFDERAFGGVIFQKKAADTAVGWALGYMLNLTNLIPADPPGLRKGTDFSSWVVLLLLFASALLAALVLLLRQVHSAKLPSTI
Outline: (§1)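 Enzymes were transiently expressed in COS-7 cells. Crude protein extracts were made by sonication, 300g clearing at 4 °C and storage at −80 °C, with protein measured by Bradford. Extract was preincubated 3 min at 37 °C in Tris-Ringer buffer, pH 7.4. […] Activity of untransfected-cell extract was subtracted.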

NTPDase3 = molecular target: T3, NTPDase3 (Homo sapiens, UniProt O75355); assay: NTPDase3 hydrolysis assay; assay type: in vitro ADME; conditions: 100 μM substrate; vs 100 μM ATP set at 100%
T3 sequence (O75355 1-529): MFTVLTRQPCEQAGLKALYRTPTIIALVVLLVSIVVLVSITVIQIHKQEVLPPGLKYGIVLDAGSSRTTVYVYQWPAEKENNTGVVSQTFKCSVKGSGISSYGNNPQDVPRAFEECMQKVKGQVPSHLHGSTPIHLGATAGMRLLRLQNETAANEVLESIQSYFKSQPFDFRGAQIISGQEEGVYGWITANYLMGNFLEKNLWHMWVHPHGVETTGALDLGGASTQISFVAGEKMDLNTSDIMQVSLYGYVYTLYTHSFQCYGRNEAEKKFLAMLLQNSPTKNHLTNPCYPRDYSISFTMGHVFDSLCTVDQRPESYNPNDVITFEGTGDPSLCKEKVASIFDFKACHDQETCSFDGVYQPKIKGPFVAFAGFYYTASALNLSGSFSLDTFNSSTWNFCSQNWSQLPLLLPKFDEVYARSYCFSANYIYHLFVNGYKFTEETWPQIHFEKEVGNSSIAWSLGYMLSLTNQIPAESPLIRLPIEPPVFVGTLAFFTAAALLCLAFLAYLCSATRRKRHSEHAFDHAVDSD
Outline: as §1

human NPP3 = molecular target: T4, human NPP3 (Homo sapiens, UniProt O14638); assay: NPP3 hydrolysis assay; assay type: in vitro ADME; conditions: 100 μM substrate; vs 100 μM ATP set at 100%
T4 sequence (O14638 1-875): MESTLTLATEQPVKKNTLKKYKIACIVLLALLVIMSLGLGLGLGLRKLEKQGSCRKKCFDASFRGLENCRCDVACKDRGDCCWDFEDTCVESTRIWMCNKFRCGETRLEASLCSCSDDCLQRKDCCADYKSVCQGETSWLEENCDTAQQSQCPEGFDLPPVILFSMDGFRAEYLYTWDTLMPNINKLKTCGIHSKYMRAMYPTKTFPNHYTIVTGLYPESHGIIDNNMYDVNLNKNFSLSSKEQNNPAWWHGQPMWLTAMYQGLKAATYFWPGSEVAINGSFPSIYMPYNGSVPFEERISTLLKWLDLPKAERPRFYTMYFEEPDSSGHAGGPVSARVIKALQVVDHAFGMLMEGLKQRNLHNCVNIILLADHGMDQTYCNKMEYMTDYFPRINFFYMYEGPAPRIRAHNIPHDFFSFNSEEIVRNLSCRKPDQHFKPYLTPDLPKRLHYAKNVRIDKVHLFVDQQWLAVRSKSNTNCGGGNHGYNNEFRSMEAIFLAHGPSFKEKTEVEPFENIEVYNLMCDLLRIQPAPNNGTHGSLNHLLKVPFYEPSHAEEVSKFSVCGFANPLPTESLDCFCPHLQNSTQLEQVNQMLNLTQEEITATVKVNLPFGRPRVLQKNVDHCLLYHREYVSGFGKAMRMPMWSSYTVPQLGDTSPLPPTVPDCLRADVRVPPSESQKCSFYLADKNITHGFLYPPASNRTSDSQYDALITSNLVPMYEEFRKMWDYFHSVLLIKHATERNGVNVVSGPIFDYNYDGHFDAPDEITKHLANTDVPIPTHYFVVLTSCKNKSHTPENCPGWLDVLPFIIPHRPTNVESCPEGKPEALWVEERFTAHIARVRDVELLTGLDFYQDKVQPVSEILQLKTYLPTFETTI

Sequence of turkey P2Y1 receptor (P49652 whole entry): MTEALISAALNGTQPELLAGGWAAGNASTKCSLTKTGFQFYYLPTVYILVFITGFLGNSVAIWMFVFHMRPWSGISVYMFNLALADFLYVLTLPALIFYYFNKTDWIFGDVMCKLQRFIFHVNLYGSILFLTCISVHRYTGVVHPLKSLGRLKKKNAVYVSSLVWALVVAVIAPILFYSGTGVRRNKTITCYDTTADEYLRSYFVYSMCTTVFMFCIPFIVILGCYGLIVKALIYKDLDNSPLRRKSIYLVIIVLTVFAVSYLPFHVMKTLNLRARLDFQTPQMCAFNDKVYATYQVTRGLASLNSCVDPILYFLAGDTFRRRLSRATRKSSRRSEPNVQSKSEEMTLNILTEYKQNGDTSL

BP(=O)(OC[C@H]1O[C@@H](n2cnc3c(N)nc(SC)nc32)[C@H](O)[C@@H]1O)OP(=O)(O)C(Cl)(Cl)P(=O)(O)O (stereo partly drawn) [analogue 12B, 2-MeS-adenosine-5′-O-(α-boranotriphosphate)-β,γ-CCl2]
fold less potent at P2Y1R than the A isomer 12A (turkey P2Y1 receptor): 2 fold
relative hydrolysis by NTPDase1 (NTPDase1): completely resistant
relative hydrolysis by NTPDase2 (NTPDase2): completely resistant
relative hydrolysis by NTPDase3 (NTPDase3): completely resistant
relative hydrolysis by NPP3 (human NPP3): completely resistant
